Assay results as given in ChEMBL document CHEMBL4049434, “Radiolabeled Dibenzodiazepinone-Type Antagonists Give Evidence of Dualsteric Binding at the M2 Muscarinic Acetylcholine Receptor” (J Med Chem, 2017).
The source made the active and inactive calls. The calls are words filed in the database; no cut-off is given here.

Tests used:
[1] = target: T1, Muscarinic acetylcholine receptor M1 (Homo sapiens, UniProt P11229); experiment: Displacement of [3H]NMS from human muscarinic acetylcholine receptor M1 expressed in CHOK9 cells after 3 hrs by liquid scintillation counting assay; format: cell-based
T1 sequence (P11229 whole entry): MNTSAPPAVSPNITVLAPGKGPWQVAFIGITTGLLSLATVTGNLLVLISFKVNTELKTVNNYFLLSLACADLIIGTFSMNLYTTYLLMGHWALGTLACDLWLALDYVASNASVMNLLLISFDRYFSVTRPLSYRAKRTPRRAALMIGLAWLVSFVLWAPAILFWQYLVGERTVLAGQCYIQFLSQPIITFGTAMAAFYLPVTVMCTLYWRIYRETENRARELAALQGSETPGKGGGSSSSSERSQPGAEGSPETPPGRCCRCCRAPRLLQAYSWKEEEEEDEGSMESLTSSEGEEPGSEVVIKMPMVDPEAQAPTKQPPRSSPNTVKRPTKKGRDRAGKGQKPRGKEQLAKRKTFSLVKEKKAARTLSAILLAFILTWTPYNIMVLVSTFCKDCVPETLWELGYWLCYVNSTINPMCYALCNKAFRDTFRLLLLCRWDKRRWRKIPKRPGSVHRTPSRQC

[2] = target: T2, Muscarinic acetylcholine receptor M4 (Homo sapiens, UniProt P08173); experiment: Displacement of [3H]NMS from human muscarinic acetylcholine receptor M4 expressed in CHOK9 cells after 3 hrs by liquid scintillation counting assay; format: cell-based
T2 sequence (P08173 whole entry): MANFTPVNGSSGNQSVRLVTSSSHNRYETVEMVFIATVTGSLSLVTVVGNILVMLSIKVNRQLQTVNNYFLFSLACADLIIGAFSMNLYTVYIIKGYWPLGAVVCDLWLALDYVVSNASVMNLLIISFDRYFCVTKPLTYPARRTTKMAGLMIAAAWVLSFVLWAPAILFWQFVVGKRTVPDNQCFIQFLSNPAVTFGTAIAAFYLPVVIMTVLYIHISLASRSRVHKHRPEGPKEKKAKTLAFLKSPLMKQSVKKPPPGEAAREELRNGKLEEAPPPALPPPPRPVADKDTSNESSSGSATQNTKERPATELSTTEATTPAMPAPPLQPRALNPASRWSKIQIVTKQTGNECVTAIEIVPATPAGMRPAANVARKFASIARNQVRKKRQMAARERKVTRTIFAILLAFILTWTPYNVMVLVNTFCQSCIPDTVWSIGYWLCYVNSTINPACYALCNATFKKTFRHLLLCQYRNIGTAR

[3] = target: T3, Muscarinic acetylcholine receptor M2 (Homo sapiens) (UniProt P08172); experiment: (§1) Competitive antagonist activity at human muscarinic acetylcholine receptor M2 expressed in HEK293 cells coexpressing HA tagged Galpha-protein qi5 assessed as inhibition of 10 uM carbachol-induced IP1 accumulation preincubated for 30 mins followed by carbachol addition measured after 1 hr by HTRF assay; format: functional, cell-based
T3 sequence (whole entry): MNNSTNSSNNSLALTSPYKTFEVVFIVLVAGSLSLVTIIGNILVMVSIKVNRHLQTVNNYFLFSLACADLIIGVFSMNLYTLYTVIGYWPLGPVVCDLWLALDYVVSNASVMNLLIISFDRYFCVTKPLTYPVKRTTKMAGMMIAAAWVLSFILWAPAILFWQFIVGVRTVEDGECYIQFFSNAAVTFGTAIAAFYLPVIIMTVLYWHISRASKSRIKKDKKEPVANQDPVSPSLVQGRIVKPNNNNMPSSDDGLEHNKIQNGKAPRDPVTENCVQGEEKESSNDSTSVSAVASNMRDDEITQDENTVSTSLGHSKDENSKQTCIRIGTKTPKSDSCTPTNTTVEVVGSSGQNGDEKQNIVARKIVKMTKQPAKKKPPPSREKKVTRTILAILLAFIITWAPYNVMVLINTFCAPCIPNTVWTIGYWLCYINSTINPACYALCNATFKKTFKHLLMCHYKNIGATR
Procedure, shortened: (§2)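 HEK-293 transiently cotransfected with human M2R and Gαqi5-HA. Cells preincubated 30 min with antagonist, then carbachol added (final 0.1, 0.3, 1 or 10 μM), 1 h at 37 °C. IP1 detected by HTRF (620/670 nm emission, 330 nm excitation). At least four independent experiments, each in duplicate.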

[4] = target: T4, Muscarinic acetylcholine receptor M2 (Homo sapiens, UniProt P08172); experiment: as §1; format: functional, cell-based; procedure, shortened: as §2
T4 sequence (P08172 whole entry): T3 sequence (whole entry)

[5] = target: T3, Muscarinic acetylcholine receptor M2 (Homo sapiens); experiment: Agonist activity at human muscarinic acetylcholine receptor M2 expressed in HEK293 cells coexpressing HA tagged Galpha-protein qi5 assessed as induction of IP1 accumulation measured after 1 hr by HTRF assay; format: functional, cell-based
Procedure, shortened: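 HEK-293 transiently cotransfected with human M2R and Gαqi5-HA, seeded 24 h before assay (10000 cells/well). Compounds in stimulation buffer (1 pM–100 μM final) 1 h at 37 °C; IP1 read by HTRF (620/670 nm, excitation 330 nm) after 60 min with detection reagents at rt. Duplicate, three experiments, carbachol as reference.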

[6] = target: T3, Muscarinic acetylcholine receptor M2 (Homo sapiens); experiment: Antagonist activity at human muscarinic acetylcholine receptor M2 expressed in HEK293 cells coexpressing HA tagged Galpha-protein qi5 assessed as inhibition of 0.3 uM carbachol-induced IP1 accumulation preincubated for 30 mins followed by carbachol addition measured after 1 hr by HTRF assay; format: functional, cell-based; procedure, shortened: as §2
[7] = target: T3, Muscarinic acetylcholine receptor M2 (Homo sapiens); experiment: Binding affinity to human muscarinic acetylcholine receptor M2 expressed in CHOK9 cell suspension after 2 hrs by liquid scintillation counting assay; conditions: tested as the 3H-labelled form
[8] = target: T3, Muscarinic acetylcholine receptor M2 (Homo sapiens); experiment: Binding affinity to human muscarinic acetylcholine receptor M2 expressed in CHOK9 cell homogenate after 2 hrs by liquid scintillation counting assay; conditions: tested as the 3H-labelled form
Procedure, shortened: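 CHO-hM2 cell homogenates (25–30 μg protein/well) in L15 medium with 1% BSA, 23 ± 1 °C, 2 h with tritiated dimeric radioligand. Competition used 0.5 nM radioligand; additional 0.4, 1, 2 and 4 nM in W84 experiments. […] Four-parameter logistic fits; at least three experiments in triplicate.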

[9] = target: T3, Muscarinic acetylcholine receptor M2 (Homo sapiens); experiment: Binding affinity to human muscarinic acetylcholine receptor M2 expressed in CHOK9 cells assessed as association rate constant incubated up to 140 mins by liquid scintillation counting assay; format: cell-based; conditions: tested as the 3H-labelled form
[10] = target: T3, Muscarinic acetylcholine receptor M2 (Homo sapiens); experiment: Binding affinity to human muscarinic acetylcholine receptor M2 expressed in CHOK9 cells assessed as dissociation rate constant after 105 mins by liquid scintillation counting assay; format: cell-based; conditions: tested as the 3H-labelled form
[11] = Chemical stability of the compound in PBS buffer at pH 7.4 after 48 hrs by HPLC analysis; format: physicochemical; conditions: pH 7.4, 48 h
Procedure, shortened: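 Compound at 100 μM final (from 10 mM stock) in PBS pH 7.4 at 22 ± 1 °C; samples taken at 0, 24 and 48 h, mixed with acetonitrile/1% aq TFA 2:8, analysed by RP-HPLC at 220 nm.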

[12] = target: T3, Muscarinic acetylcholine receptor M2 (Homo sapiens); experiment: Binding affinity to human muscarinic acetylcholine receptor M2 expressed in live adherent CHOK9 cells at Kd in presence of 500-fold excess atropine after 2 hrs by liquid scintillation counting assay relative to control; format: cell-based; conditions: tested as the 3H-labelled form
Procedure, shortened: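 Live adherent CHO-hM2 cells in L15 medium with 1% BSA, 23 ± 1 °C, 2 h incubation. Competition at 2 nM radioligand; additional 4, 8, 15 and 30 nM in W84 experiments. […] Saturation data fitted one-site; competition by four-parameter logistic fits; at least three experiments in triplicate.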

[13] = target: T3, Muscarinic acetylcholine receptor M2 (Homo sapiens); experiment: Binding affinity to human muscarinic acetylcholine receptor M2 expressed in CHOK9 cell suspension at Kd in presence of 500-fold excess atropine after 2 hrs by liquid scintillation counting assay relative to control; conditions: tested as the 3H-labelled form

Compound: CCC(=O)NCc1cc(C(=O)NCCNC(=O)CCc2cn(CCCCC3CCN(CC(=O)N4c5ccccc5NC(=O)c5ccccc54)CC3)cn2)cc(C(=O)NCCNC(=O)CCc2cn(CCCCC3CCN(CC(=O)N4c5ccccc5NC(=O)c5ccccc54)CC3)cn2)c1.O=C(O)C(F)(F)F.O=C(O)C(F)(F)F.O=C(O)C(F)(F)F.O=C(O)C(F)(F)F
- Ki [1]: 1.51 nM
- Ki [2]: 0.468 nM
- inhibition [3]: Dose-dependent effect
- IC50 [4]: 263 nM
- Activity [5]: inactive
- inhibition [6]: Dose-dependent effect
- pKb [6]: 7.36
- Bmax (disintegrations/minute) [7]: 1800
- Bmax (disintegrations/minute) [8]: 620
- K [9]: 933000 M⁻¹ s⁻¹
- K [10]: 0.011 min⁻¹
- Stability [11]: Stable
- Activity [12]: > 60%
- Activity [13]: < 15%
